Test results: ChEMBL document CHEMBL4513216, “Probing the Open Global Health Chemical Diversity Library for Multistage-Active Starting Points for Next-Generation Antimalarials” (ACS Infect Dis, 2020)

assay: Toxicity liver stage against HepG2, at 10uM; format: cell-based; design: test concentration 10 uM, cell line HepG2-A16-CD81EGFP; conditions: human, HepG2-A16-CD81EGFP cells; read-out: INHIBITION
How it was run: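 Uninfected HepG2-A16-CD81EGFP cells, 3 × 10^3 per well, 1536-well, plated on prespotted compound at 10 μM final, parasite-free screening media added to match infected plates; puromycin 10 μM positive, DMSO 0.5% negative; run in parallel with 48 h PbLuc assay at 37 °C, 5% CO2; viability by CellTiter-Glo luminescence, normalized to controls.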

Row | Compound | cytotoxicity at 10 µM
1 | O=C(c1ccccc1Cl)N1CCN(CCc2ccccn2)CC1 | 5.75%
2 | CC(C)CN1C(=O)COC[C@@H]1[C@H](O)c1ccc(NC(=O)C2CC2)cc1 | 5.76%
3 | Cc1c(C2SCC(=O)Nc3c2c(O)nn3C2CCCCC2)cnn1C (stereo unspecified) | 0.618%
4 | COc1ccc2c(ccn2CCC(=O)Nc2nc[nH]n2)c1 | -12.6%
5 | COc1cccc(OC)c1C(=O)NCC(c1cccn1C)N1CCCC1 (stereo unspecified) | 6.89%
6 | CCc1ccccc1NC(=O)C1CN(C(C)=O)C1 | 8.49%
7 | O=C(c1cccnc1)N1CC(S(=O)(=O)c2ccc(Cl)cc2)C1 | -0.649%
8 | COCC1c2c(cnn2C)CCN1C(=O)c1ccc2c(c1)OCO2 (stereo unspecified) | 3.74%
9 | c1cc(CNCC2Cn3nncc3CO2)ccn1 (stereo unspecified) | 6.62%
10 | CC(=O)N1CC(=O)N(c2cnn(C)c2)CC12CCN(Cc1ccco1)C2 (stereo unspecified) | 2.41%
11 | CC1CCC2(CC1)Nc1ccccc1CO2 (stereo unspecified) | 4.81%
12 | O=C(Cc1ccc2c(c1)OCC2)Nc1nc[nH]n1 | -2.94%
13 | CN(C)S(=O)(=O)N1CCC2(COCc3cnc(-c4ccccc4)nc32)C1 (stereo unspecified) | -13.6%
14 | O=c1cc(CN2CCCC2)nc2n1CCCN(Cc1ccsc1)C2 | -6.44%
15 | CCN(Cc1nonc1C)C(=O)c1cc(C(F)(F)F)nn1C | 2.06%
16 | COc1cc(NC(=O)NCC2CCCO2)cc(OC)c1OC (stereo unspecified) | -7.71%
17 | Cc1nn(C)c2c(N3CCN(C(=O)C4CCCO4)CC3)ncnc12 (stereo unspecified) | 6.42%
18 | O=S(=O)(c1ccc(N2CCCCC2)c2nonc12)N1CCCCC1 | 6.74%
19 | O=C1CNc2ncnc(N3CCN(Cc4ccccc4)CC3)c2N1 | 9.76%
20 | CCn1nc(C)c(NC(=O)c2cc(NC(=O)C3CC3)n(C)n2)c1C | -0.916%
21 | Cc1ccc(-c2cc(C(F)(F)F)nc(N3CCOCC3)n2)s1 | 0.452%
22 | CN1CCc2nc(C3CCCN(S(=O)(=O)c4ccccc4)C3)ncc2C1 (stereo unspecified) | 2.67%
23 | CC(C)Nc1nc(O)cc(C(C)n2ncc3ccccc3c2=O)n1 (stereo unspecified) | 2.81%

Row | Compound | cytotoxicity at 10 µM
24 | Cc1ccc(S(=O)(=O)N2CCN(CCCO)CC2)s1 | -9.12%
25 | CCN1CCN(c2cncc(Cl)n2)CC1 | 11.6%
26 | CCN1CCCCC1C(=O)N1CCN(C(=O)OC)CC1 (stereo unspecified) | -4.81%
27 | CC(C(=O)NCC(C)(C)c1ccc2c(c1)OCO2)n1ccnc1 (stereo unspecified) | 6.36%
28 | Cc1cc(C)c(CNc2cnn(CC(O)CN(C)C)c2)c(C)c1 (stereo unspecified) | 15%
29 | CN(Cc1nc2ccccc2[nH]1)C(=O)C(C)(C)n1cc(Cl)cn1 | 6.16%
30 | Cc1noc(CN(C)c2ccccc2)n1 | 8.82%
31 | COc1ccccc1OCC(=O)NS(=O)(=O)c1cccnc1 | -4.69%
32 | O=C(c1coc(-c2ccccc2)n1)N1CCS(=O)(=O)CC1 | 11.4%
33 | CCNC(=O)NC(=O)C(C)Nc1ccccc1OCCOC (stereo unspecified) | 4%
34 | COc1ccc(C(CO)NC(=O)Nc2cccc(F)c2)cc1 (stereo unspecified) | -4.82%
35 | Cc1noc(C)c1CN1CCC(N(C)Cc2noc(C(C)C)n2)C1 (stereo unspecified) | -6.37%
36 | Cc1ncccc1CNCC1CCc2nnc(C(C)C)n2C1 (stereo unspecified) | -6.27%
37 | O=C(CCc1ccc(Cl)s1)N1CCCC(N2CCNC2=O)C1 (stereo unspecified) | 1.09%
38 | CCOc1cc(CNC(=O)NCc2nc(C)c(C)s2)ccn1 | -2.49%
39 | O=S1(=O)CCC(n2cc(CNCC3(c4ccccc4)CC3)cn2)C1 (stereo unspecified) | 16.5%
40 | CCSc1ccc(C(=O)N2CCCCC2C(=O)NC(C)(C)C)cn1 (stereo unspecified) | -7.69%
41 | COCc1ccccc1C(=O)N1CCn2c(nnc2C(C)C)C1 | 2.91%
42 | CC(NCc1cnc(C2CCC2)s1)c1cccc(-n2ccnc2)c1 (stereo unspecified) | 4.12%
43 | Cc1nc(C(C)C)sc1C(=O)NCCn1ccnc1 | 1.28%
44 | Cc1nn(C)c(C)c1CC(=O)NCc1cccnc1OC1CCCC1 | -0.527%
45 | O=C(NC1(c2nccs2)CCCC1)c1cc(C2CC2)[nH]n1 | 2%
46 | CC(C)(C)Oc1ccccc1CNC(=O)C1CCCOC1 (stereo unspecified) | 0.997%

Row | Compound | cytotoxicity at 10 µM
47 | CCN(C(=O)NCc1ccc(C)cc1OC)C(C)c1cccnc1 (stereo unspecified) | 6.32%
48 | O=C(c1cnccn1)N1CCC(CN2CCOCC2)CC1 | 4.55%
49 | CNC(=O)C(C)S(=O)(=O)Cc1csc(-c2cccs2)n1 (stereo unspecified) | -11.9%
50 | CNC(=O)C1CCCN(C(=O)NCCC2Cc3ccccc3C2)C1 (stereo unspecified) | 15.4%
51 | Cc1nn(C)c(Oc2cccc(F)c2)c1NC(=O)C1CCCO1 (stereo unspecified) | -7.64%
52 | O=C(COc1ccccc1C(F)(F)F)NCCNC(=O)c1ccccc1 | -9.53%
53 | CC(C)N(CC1CCCN(CC(N)=O)C1)C(=O)OC(C)(C)C (stereo unspecified) | -5.66%
54 | Cc1nc(CNC(=O)c2oc3ccccc3c2CN(C)C)oc1C | 9.46%
55 | CN(CC1CC1)C(=O)CN(Cc1cccc(O)c1)C1CCC(O)CC1 (stereo unspecified) | -1.21%
56 | O=C(Nc1cccnc1)N1CCC(n2ccc(C(F)(F)F)n2)CC1 | -6.08%
57 | CCc1noc(C(C)N2CCC(NC(=O)c3ccc(C)s3)CC2)n1 (stereo unspecified) | -9.9%
58 | CCN(C(=O)COC)C(c1cccnc1)c1cc(C)cc(C)c1 (stereo unspecified) | -20.9%
59 | Cc1cc(N2CCN(CCO)CC2)nc(-c2ccncc2)n1 | -1.25%
60 | Cc1cc(F)ccc1CNCCn1cccn1 | -10.2%
61 | O=C(c1cnccn1)N1CC[C@H]2C[C@@H](c3ccncn3)O[C@@H]2C1 | -78.5%
62 | CN1CCCC2(CCN(C(=O)c3ccncc3)C2)C1 (stereo unspecified) | -68.3%
63 | CCOCC1CC2(CCN(Cc3ccccn3)CC2)CO1 (stereo unspecified) | -0.671%
64 | CCCc1cncnc1N1CCC(NCc2ccc(O)cc2)CC1 | 3.8%
65 | CCc1cnc(NCc2nc(CSC)no2)nc1 | 7.15%
66 | N#CC1(c2ccccc2)CCN(C(=O)CN2C(=O)CCNC2=O)CC1 | 0.172%
67 | COc1ccc(C)cc1-n1cnnc1C1CCCN(C)C1 (stereo unspecified) | 6.43%
68 | CCN1CC(CN(C)Cc2nc(-c3cccc(Cl)c3)oc2C)CC1=O (stereo unspecified) | 6.9%
69 | CCc1oc(C(=O)NC(C)Cc2cnccn2)cc1CN1CCCC1 (stereo unspecified) | -5.28%

Row | Compound | cytotoxicity at 10 µM
70 | CCN(Cc1noc(C2CCC2)n1)C(=O)c1cn2ccsc2n1 | 5.44%
71 | CCn1cc(-c2c(C)c(C3CCOC(C)(C)C3)nc(N)c2C#N)cn1 (stereo unspecified) | -10.3%
72 | Cc1nn(C)c2ncnc(N3CCC(O)(CN4CCCC4)CC3)c12 | 2.68%
73 | Cc1cc(CNc2cncc(C(=O)N(C)C)n2)c2[nH]c(C)c(C)c2c1 | -12.2%
74 | CC(C)n1cc(C(=O)N2CCC(n3cc(C(C)(C)C)nn3)CC2)cn1 | 1.19%
75 | CN1C(=O)C(c2ccccc2)CC12CCN(CCN)CC2 (stereo unspecified) | 8.67%
76 | CCCc1nc(CN(CC)C(=O)c2ccc3[nH]cnc3c2)no1 | 3.98%
77 | COc1ccc(/C=C/CN2CCC3(CC2)CN(C)C(=O)O3)cc1 | -2.11%
78 | Cc1cc(CN(C)C(=O)C(c2ccccc2F)N(C)C)ccn1 (stereo unspecified) | 2.78%
79 | O=C(c1nc(=O)[nH]c2ccccc12)N1CCCC(CC2CC2)(C(=O)O)C1 (stereo unspecified) | 6.56%
80 | COCC(NC(=O)c1cc(NC(C)=O)ccc1Cl)c1ccnn1C (stereo unspecified) | -2.22%
81 | Cc1nn(C)cc1-c1ccnc(N(C)Cc2ccc(F)cc2)n1 | -3.85%
82 | CNc1ccnc(N2C[C@@H](C)[C@](O)(C3CCC3)C2)n1 | -10.1%
83 | CC(Cn1cccn1)n1cnc2cccc(F)c2c1=O (stereo unspecified) | -0.288%
84 | OC1(CN2CCCCC2)CCN(Cc2c[nH]c(CC3CCCC3)n2)C1 (stereo unspecified) | -13%
85 | CCCc1nnc(N2CCN(c3cccc(C)c3C)CC2)o1 | 9.59%
86 | Cc1c(C2CCOC(C)(C)C2)nc(N)c(C#N)c1-c1ccc(O)cc1 (stereo unspecified) | 22.8%
87 | O=C1CC(C(=O)O)C2(CCN(C(=O)NCc3ccc(Cl)cc3)CC2)N1 (stereo unspecified) | 7.66%
88 | Cc1ncnc(NCc2cc3n(n2)CCCN(S(C)(=O)=O)C3)c1C | -8.42%
89 | CC(=O)Nc1ccc(CNC2CC(=O)N(Cc3cccc(F)c3)C2)cc1 (stereo unspecified) | -6.98%
90 | CCOCCn1nc(C)cc1C(=O)N1CC[C@](C)(O)[C@H](C)C1 | -6.34%
91 | Cc1nc(N)cc(C2CN(C(=O)c3ccn(C)n3)CCO2)n1 (stereo unspecified) | 0.0241%
92 | C=Cn1ncc(CN2C[C@@H]3CCCN3C[C@H]2CCSC)c1C | -4.12%

Row | Compound | cytotoxicity at 10 µM
93 | CC(C)c1nc(CN2CCCC2Cn2cncn2)no1 (stereo unspecified) | -7.3%
94 | COc1ccc(OC2CCN(C(=O)c3ccc(C)[nH]c3=O)CC2)cc1 | -3.22%
95 | CN1CCCCC1c1cncc(Cl)n1 (stereo unspecified) | 0.995%
96 | O=S(=O)(NCC1OCCc2cn(CC3CCOCC3)nc21)C1CC1 (stereo unspecified) | 11.2%
97 | Cc1ccc(Nc2ncnc3c2CCN(CC2CCOC2)CC3)cc1 (stereo unspecified) | 5.32%
98 | O=C(C1=CCCC1)N1CCO[C@H]2[C@@H](Oc3ccccn3)CC[C@@H]21 | 0.179%
99 | Cc1cnc(N2C[C@H]3CCN(CC4CC4)C[C@@H]3C2)nc1 | 7.55%
100 | O=C(O)c1cc2c(nc1NCC1CC1)CCN(C1CCOC1)CC2 (stereo unspecified) | 7.83%
101 | c1ccc(COC[C@H]2CC[C@H]3[C@H](CCN3Cc3cccnc3)O2)nc1 | -80.2%
102 | Cc1noc(C)c1CN1CC[C@H]2OCC[C@@]2(C(=O)N(C)C)C1 | -76.5%
103 | CC(C)C(=O)N1CCC2(CN(CC3CCCC3)C2)C1 | 3.86%
104 | COCCNC(=O)C1CN(Cc2nccs2)Cc2ccnn2C1 (stereo unspecified) | -72.7%
105 | N#Cc1cccc(CN2CC[C@@H]3[C@@H]2CC(=O)N3Cc2ccncc2)c1 | -73.7%
106 | Cc1noc(C)c1CN1CCO[C@H]2CNC[C@H]21 | 5.4%
107 | O=C(c1cccnc1)N1CCCC2(COCCN(c3ccccc3)C2)C1 (stereo unspecified) | 2.17%
108 | CCS(=O)(=O)N1CCCC2(COCCN(c3nnc(C)o3)C2)C1 (stereo unspecified) | 8.88%
109 | Cc1noc([C@@H]2C[C@H]3OCC[C@H]3N(S(=O)(=O)c3cccnc3)C2)n1 | -12.5%
110 | O=C(COC1CCCC1)N1C[C@@H]2CN(Cc3ccoc3)CCO[C@@H]2C1 | 4.65%
111 | CCCS(=O)(=O)N1CCN(CCOC)c2nc(C)ccc2C1 | 8.07%
